From ChEMBL document CHEMBL1121571, “Cytotoxic and antitumor properties of bleomycin and several of its metal complexes” (J Med Chem, 1980)

Experiments:
Format in all cases: functional, organism-based
[1] = species: Mus musculus; test: Tested for the thymidine uptake against blenoxane at 80 nm of drug/mg of cell protein in mice
Method in brief: (§1)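 Ehrlich ascites cells from a donor mouse, in fresh MEM at 5 × 10⁶ cells/mL, were exposed to drug for 60 min at 37 °C with gentle shaking. They were then washed once, resuspended in fresh MEM and given [³H]thymidine (final thymidine about 8.6 × 10⁻⁸ M) for 20 min. DNA synthesis was read as perchloric acid-precipitable label. Values are % of control ± SD over three trials.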

[2] = species: Mus musculus; test: Tested for the inhibition of DNA synthesis against blenoxane at 10 nm of drug/mg of cell protein in mice; design: scale not given: the % may be the effect or the level left; method in brief: as §1
[3] = species: Mus musculus; test: Tested for the thymidine uptake against blenoxane at 10 nm of drug/mg of cell protein in mice; method in brief: as §1
[4] = species: Mus musculus; test: Tested for the inhibition of DNA synthesis against blenoxane at 80 nm of drug/mg of cell protein in mice; design: scale not given: the % may be the effect or the level left; method in brief: as §1
[5] = species: Mus musculus; test: Tested for the inhibition of DNA synthesis against blenoxane at 40 nm of drug/mg of cell protein in mice; design: scale not given: the % may be the effect or the level left; method in brief: as §1
[6] = species: Mus musculus; test: Tested for the thymidine uptake against blenoxane at 40 nm of drug/mg of cell protein in mice; method in brief: as §1
[7] = species: Mus musculus; test: Tested for the inhibition of DNA synthesis against blenoxane at 4 nm of drug/mg of cell protein in mice; design: scale not given: the % may be the effect or the level left
Method in brief: (§2)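 Culture-adapted Ehrlich cells were incubated 60 min with […] (4 nmol/mg cell protein) in the presence of serum. [³H]dThd incorporation into DNA was measured at the end of the 60 min. Values are expressed relative to untreated control.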

[8] = species: Mus musculus; test: Tested for the thymidine uptake against blenoxane at 4 nm of drug/mg of cell protein in mice
[9] = species: Mus musculus; test: Tested for the inhibition of DNA synthesis against cu-blenoxane at 10 nm of drug/mg of cell protein in mice; design: scale not given: the % may be the effect or the level left; method in brief: as §1
[10] = species: Mus musculus; test: Tested for the inhibition of DNA synthesis against cu-blenoxane at 80 nm of drug/mg of cell protein in mice; design: scale not given: the % may be the effect or the level left; method in brief: as §1
[11] = species: Mus musculus; test: Tested for the thymidine uptake against cu-blenoxane at 40 nm of drug/mg of cell protein in mice; method in brief: as §1
[12] = species: Mus musculus; test: Tested for the inhibition of DNA synthesis against cu-blenoxane at 4 nm of drug/mg of cell protein in mice; design: scale not given: the % may be the effect or the level left; method in brief: as §2
[13] = species: Mus musculus; test: Tested for the thymidine uptake against cu-blenoxane at 4 nm of drug/mg of cell protein in mice
[14] = species: Mus musculus; test: Tested for the thymidine uptake against cu-blenoxane at 80 nm of drug/mg of cell protein in mice; method in brief: as §1
[15] = species: Mus musculus; test: Tested for the inhibition of DNA synthesis against cu-blenoxane at 40 nm of drug/mg of cell protein in mice; design: scale not given: the % may be the effect or the level left; method in brief: as §1
[16] = species: Mus musculus; test: Tested for the thymidine uptake against cu-blenoxane at 10 nm of drug/mg of cell protein in mice; method in brief: as §1

Substance | Control [1] [%] | Control [2] [%] | Control [3] [%] | Control [4] [%] | Control [5] [%] | Control [6] [%] | Control [7] [%] | Control [8] [%] | Control [9] [%] | Control [10] [%] | Control [11] [%] | Control [12] [%] | Control [13] [%] | Control [14] [%] | Control [15] [%] | Control [16] [%]
BLEOMYCIN | 61.9 | 66.1 | 79.1 | 40.1 | 56.4 | 69.8 | 67.9 | 86 | – | – | – | – | – | – | – | –
cu-blenoxane | – | – | – | – | – | – | – | – | 61.5 | 51.3 | 71.2 | 86.8 | 94.9 | 68.4 | 55.3 | 83.5
